Test results: publication PMC4303578 (Chemical Science, 2014)

Tested on: His6–FzmG
Assay: O2 consumption, Hansatech O2 electrode
Type: biochemical
Details: alpha-KG 1 mM (saturating), Fe(II)
Summary of the method: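 Apparent steady-state kinetics by Clark-type O2 electrode. Phosphonic acid substrate concentration varied; α-KG held at 1 mM (saturating). Enzyme held constant at 3.7 μM for most substrates and 9.25 μM for one. Reactions were started by adding enzyme. Initial O2-consumption rates were measured in triplicate. Km was taken from nonlinear Michaelis–Menten regression.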

SMILES	Km (3.7 μM enzyme)	Km (9.25 μM enzyme)
O=P(O)(O)CCO [2-HEP]	210 ± 40 µM	–
COC(=O)CP(=O)(O)O [Me-PnA]	80 ± 20 µM	–
O=CCP(=O)(O)O [PnAA]	800 ± 300 µM	–
O=C(O)CP(=O)(O)O [PnA]	–	8000 ± 1000 µM
